Pf Dd2 growth – P. falciparum Dd2 growth inhibition; SYBR Green, 72 h; stronger effect = lower value; activity change, % at 10 µM; actives 2.3% (n = 94,000); AID 1159554; in the data active means activity change below about -80%; inconclusive means no clear call, values can overlap the other calls
T cruzi growth-1 – T. cruzi proliferation inhibition; actives 5.9% (n = 77,000); inhibition, % at 8.34 µM; T. cruzi beta-gal in NIH3T3, GalScreen luminescence, 90 h;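 active means mean inhibition above about 93%, with at least 55% of replicates each passing it, limit read from the data, passing the limit was not always enough; inconclusive means only one of those two conditions holds; inactive means neither condition holds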
GASC1 inh – blocks human GASC-1 (KDM4C) demethylase activity; GST-KDM4C 2-372, H3K9me3 peptide, LANCE TR-FRET; Q9H3R0; AID 720574; actives 0.15% (n = 96,000); inhibition, % at 12.5 µM;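 active means mean replicate inhibition above about 25%, with at least 55% of replicates also reaching it, limit read from the data, passing the limit was not always enough; inconclusive means only one of those two conditions met; inactive means neither condition met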
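Test system: N-terminal GST-fused human GASC-1 (KDM4C) fragment, residues 2-372; quantity: GASC-1 enzyme at 10 nM final in reaction; dosing: single dose; schedule: 30 min demethylation and 1 h detection at room temperature; signal: LANCE TR-FRET, excitation 340 nm, emissions 618 and 671 nm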
IDH1 mut inh – inhibitors of human IDH1 R132H | IDH1 R132H reductase, diaphorase/resazurin fluorescence, 60 min | inhibition, % at 10 µM | actives 0.18% (n = 70,000); in the data active means inhibition above about 34%; inconclusive means no clear call, values can overlap the other calls; inactive means below about 11%;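 further: 0% = DMSO and 100% = no enzyme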
Target sequence (O75874 whole entry R132H): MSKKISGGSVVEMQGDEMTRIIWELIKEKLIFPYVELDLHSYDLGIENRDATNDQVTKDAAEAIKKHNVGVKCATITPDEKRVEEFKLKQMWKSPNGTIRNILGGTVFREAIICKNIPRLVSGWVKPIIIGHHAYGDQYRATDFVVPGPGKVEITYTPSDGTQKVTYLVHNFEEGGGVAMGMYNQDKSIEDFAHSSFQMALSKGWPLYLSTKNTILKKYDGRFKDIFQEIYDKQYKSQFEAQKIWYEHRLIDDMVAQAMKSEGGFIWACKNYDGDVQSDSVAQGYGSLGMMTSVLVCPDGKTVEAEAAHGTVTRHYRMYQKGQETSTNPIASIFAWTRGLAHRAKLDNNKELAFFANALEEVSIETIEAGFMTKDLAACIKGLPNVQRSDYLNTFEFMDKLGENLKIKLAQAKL
T cruzi growth-2 – inhibitors of T. cruzi proliferation; T. cruzi beta-gal in NIH3T3, GalScreen luminescence, 90 h; actives 72% (n = 5,600); inhibition, % at 8.35 µM; shares compounds with T cruzi growth-1;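 active means mean replicate inhibition above about 95% and at least 55% of replicates individually reaching it, limit read from the data; inconclusive means only one of the two criteria is met; inactive means neither criterion is met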
T cruzi growth-3 – inhibitors of T. cruzi proliferation. shares compounds with T cruzi growth-1. T. cruzi beta-gal in NIH3T3, GalScreen luminescence, 90 h. inhibition, % at 2.09 µM. actives 21% (n = 5,600). AID 651740;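 active means mean inhibition above about 95%, with at least 55% of replicates also reaching it, limit read from the data; inconclusive means meets just one of the two conditions; inactive means meets neither condition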;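 further: plate controls were neutral control median for no effect and positive control median for full effect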
NIH3T3 tox – kills mouse NIH/3T3 fibroblasts | shares compounds with T cruzi growth-1 | NIH/3T3 viability, CellTiter-Glo ATP luminescence, 90 h | cytotoxicity (signal decrease), % at 8.35 µM | actives 14% (n = 5,600);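 active means mean signal decrease across replicates above about 35% based on untreated-well scatter, with enough replicates individually passing, limit read from the data; inconclusive means no rule stated though some were filed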;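 further: 0% = median of neutral control wells and 100% = median of positive control wells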
NIH3T3 tox 2 – NIH/3T3 (mouse) viability loss | shares compounds with T cruzi growth-1 | NIH/3T3 viability, CellTiter-Glo ATP luminescence, 90 h | inhibition, % at 24.9 µM | actives 56% (n = 5,600) | AID 651744;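 active means mean loss of cell viability signal at or above a set limit, and enough replicates individually reaching it; inconclusive means meets only the mean limit or only the replicate share; inactive means meets neither condition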;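 further: 0% = median of neutral control wells and 100% = median of positive control wells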
The depositor's hits bear a star; ? = inconclusive; nt = no result given; + = active, no number. Hits are enriched below; roughly 5.8% of the tested compounds scored in any of these assays.

SMILES	Pf Dd2 growth	T cruzi growth-1	GASC1 inh	IDH1 mut inh	T cruzi growth-2	T cruzi growth-3	NIH3T3 tox	NIH3T3 tox 2
COc1ccc(NC(=O)N(C)C[C@@H]2Oc3cc(C#CCC(C)C)ccc3S(=O)(=O)N([C@@H](C)CO)C[C@H]2C)cc1	-53	91	6	0	nt	nt	nt	nt
COc1ccc(CN2C[C@H](C)[C@@H](OC)CN(C)C(=O)c3ccc(NC(=O)c4nc5ccccc5s4)cc3OC[C@H]2C)cc1	-52	?	-2	0	110*	114*	2	6
C[C@@H]1CN([C@@H](C)CO)C(=O)Cc2cc(N(C)C)ccc2O[C@H]1CN(C)Cc1ccc(Oc2ccccc2)cc1	5	111*	7	0	91	115*	7	106*
CSc1ccccc1NC(=O)CN(c1cccc([N+](=O)[O-])c1)S(C)(=O)=O	nt	nt	nt	0	nt	nt	nt	nt
C[C@H]1CN([C@@H](C)CO)C(=O)c2cccc(NC(=O)Nc3ccc(C(F)(F)F)cc3)c2O[C@H]1CN(C)Cc1ccc(C(F)(F)F)cc1	-8	94	-1	nt	nt	nt	nt	nt
CC(C)C#Cc1ccc2c(c1)O[C@H](CN(C)C(=O)c1cccc(F)c1)[C@H](C)CN([C@H](C)CO)S2(=O)=O	-53	111*	-2	0	104*	52	22	39*
COc1cccc(S(=O)(=O)N(C)C[C@H]2Oc3ncc(C#CC(C)C)cc3C(=O)N([C@@H](C)CO)C[C@H]2C)c1	-13	109*	-1	0	82	70	23	49*
NC(=S)Cc1c(Cl)sc2ccc(Cl)cc12	nt	nt	nt	0	nt	nt	nt	nt
C[C@@H]1CN([C@H](C)CO)C(=O)c2ccccc2-c2ccccc2CO[C@@H]1CN(C)C(=O)Nc1ccnc(N2CCOCC2)c1	-15	?	2	0	89	33	-2	7
CCCC#Cc1ccc([C@H]2[C@@H](CO)N3CCCCN(Cc4ccncc4)C[C@@H]23)cc1	-8	115*	1	nt	101*	28	?	71*
CCCC#Cc1ccc2c(c1)O[C@H](CN(C)C(=O)CC1CC1)[C@H](C)CN([C@H](C)CO)S2(=O)=O	-39	57	1	2	nt	nt	nt	nt
Cc1ccc(S(=O)(=O)N(C)C[C@H]2OCCCC[C@@H](C)Oc3ccc(NS(=O)(=O)c4ccc(Cl)cc4)cc3C(=O)N([C@H](C)CO)C[C@@H]2C)cc1	-27	76	-3	nt	nt	nt	nt	nt
C[C@@H]1CN([C@H](C)CO)C(=O)c2cccc(NC(=O)CCCCCC(=O)Nc3ccccc3N)c2O[C@H]1CN(C)Cc1ccc(-c2ccccc2)cc1	-92*	?	6	nt	84	-14	-3	-7
OC(CNCc1ccccc1)Cn1c2ccccc2c2ccccc21 (stereo unspecified)	nt	nt	nt	0	nt	nt	nt	nt
CC(=O)N(C)C[C@@H]1Oc2cc(C#Cc3ccccn3)ccc2S(=O)(=O)N([C@@H](C)CO)C[C@H]1C	16	102*	4	-5	91	81	-8	19
C[C@@H]1CCCCO[C@H](CN(C)CC2CCCCC2)[C@@H](C)CN([C@H](C)CO)C(=O)c2cc(NC(=O)Nc3ccc4c(c3)OCO4)ccc2O1	-67	97*	15	nt	109*	112*	12	83*
O=C(N/N=C/c1ccc2c(c1)CCO2)c1ccccc1O	nt	nt	nt	-1	nt	nt	nt	nt
O=C(Cn1cc(C(=O)c2ccccc2F)c2ccccc21)Nc1ccccc1	nt	nt	nt	0	nt	nt	nt	nt
COc1cc([N+](=O)[O-])ccc1NC(=S)NCc1cccnc1	nt	nt	nt	0	nt	nt	nt	nt
O=C(c1ccc([N+](=O)[O-])cc1)n1nc(-c2ccc(Cl)cc2)nc1NCc1ccco1	nt	nt	nt	-1	nt	nt	nt	nt
C[C@@H]1CCCCO[C@@H](CN(C)Cc2ccc(C(F)(F)F)cc2)[C@@H](C)CN([C@@H](C)CO)C(=O)c2cc(NC(=O)Nc3ccccc3)ccc2O1	19	75	0	0	nt	nt	nt	nt
C[C@@H]1CN([C@H](C)CO)C(=O)Cc2cc(NC(=O)Nc3ccccc3)ccc2O[C@@H]1CN(C)Cc1ccc(Cl)c(Cl)c1	-9	102*	-1	nt	108*	41	6	104*
C[C@@H]1CCCCO[C@@H](CN(C)C(=O)Nc2ccccc2)[C@H](C)CN([C@H](C)CO)C(=O)c2cc(NC(=O)Cc3ccccc3)ccc2O1	-38	67	0	2	nt	nt	nt	nt
C[C@H]1CN([C@@H](C)CO)S(=O)(=O)c2ccc(-c3cccc(C#N)c3)cc2O[C@@H]1CN(C)C(=O)Nc1ccccc1F	-56	?	-1	0	88	81	34	61*
O=C(Nc1ccc(F)cc1)N1CCCCN2[C@H](CO)[C@H](c3ccc(C#CC4CC4)cc3)[C@H]2C1	-40	70	-1	nt	nt	nt	nt	nt
SMILES	Pf Dd2 growth	T cruzi growth-1	GASC1 inh	IDH1 mut inh	T cruzi growth-2	T cruzi growth-3	NIH3T3 tox	NIH3T3 tox 2
COc1ccc(NC(=O)Nc2cccc3c2O[C@H](CN(C)Cc2ccc(-c4ccccc4)cc2)[C@H](C)CN([C@@H](C)CO)C3=O)cc1	-42	90	-3	nt	nt	nt	nt	nt
CC(C)c1ccccc1NC(=O)CSc1nc(-c2ccccc2)cc(=O)[nH]1	nt	nt	nt	2	nt	nt	nt	nt
O=C(c1cccc(F)c1)N1CCCCN2[C@H](CO)[C@H](c3ccc(/C=C/c4ccccc4)cc3)[C@@H]2C1	-73	114*	0	nt	100*	110*	34	99*
O=C(Nc1scc(-c2ccccc2)c1C(=O)NCc1ccco1)c1ccccc1	nt	nt	nt	0	nt	nt	nt	nt
C[C@H]1CN([C@@H](C)CO)C(=O)c2c(c3ccccc3n2C)-c2ccccc2CO[C@@H]1CN(C)S(=O)(=O)c1ccccc1C#N	-77	89	nt	nt	nt	nt	nt	nt
CN(C)CC(=O)N1[C@@H]2c3ccc(-c4ccccc4)c(=O)n3C[C@@H]2[C@@H](CO)[C@@H]1C(=O)NC1CCC1	nt	+	0	nt	-4	25	2	-6
C[C@@H]1CCCCO[C@@H](CN(C)S(=O)(=O)c2cccs2)[C@H](C)CN([C@H](C)CO)C(=O)c2cc(NC(=O)NC3CCCCC3)ccc2O1	?	118*	-4	nt	106*	36	2	-3
C[C@H]1CN([C@@H](C)CO)S(=O)(=O)c2ccc(C#CCN(C)C)cc2O[C@H]1CN(C)Cc1cccnc1	-5	86	2	7	nt	nt	nt	nt
C[C@@H]1CN([C@H](C)CO)S(=O)(=O)c2ccc(-c3ccc(F)cc3)cc2O[C@@H]1CN(C)C(=O)Nc1ccccc1F	-27	110*	-2	nt	110*	50	28	37*
C[C@@H]1CN([C@@H](C)CO)C(=O)c2c(c3ccccc3n2C)-c2ccccc2CO[C@@H]1CN(C)S(=O)(=O)c1ccsc1	-33	62	-2	3	nt	nt	nt	nt
CS(=O)(=O)N(CC(=O)Nc1cccc(Cl)c1Cl)Cc1ccccc1	nt	nt	nt	-1	nt	nt	nt	nt
